{"data": "Assay results collected from several papers", "note": "Each line is one published result; the experiments were not run side by side."}
{"Structure (SMILES)": "CC(C)[C@H](N)C(=O)OCCCCCn1cnc2nc(NCc3ccc(Cl)c(Cl)c3)[nH]c(=O)c21", "organism": "Lactobacillus acidophilus", "assay": "microbial growth, agar dilution", "setting": "48 h", "quantity": "MIC", "value": "8 µg/mL"}
{"Structure (SMILES)": "COC(=O)c1cc(-c2cccc(NC(=S)NC3CCCCC3)c2)on1", "organism": "Escherichia coli", "assay": "microbial growth, broth dilution", "system": "ATCC25922", "quantity": "MIC", "value": "> 64 µg/mL"}
{"Structure (SMILES)": "O=C(O)c1cn(C2CC2)c2cc(N3CCNCC3)c(F)cc2c1=O", "organism": "Staphylococcus aureus", "assay": "microbial killing", "quantity": "MBC", "value": "19 µM"}
{"Structure (SMILES)": "CN[C@H](CC(C)C)C(=O)N[C@H]1C(=O)N[C@@H](CC(N)=O)C(=O)N[C@H]2C(=O)N[C@H]3C(=O)N[C@H](C(=O)N[C@H](C(=O)O)c4cc(O)cc(O)c4-c4cc3ccc4O)[C@H](O)c3ccc(c(Cl)c3)Oc3cc2cc(c3O[C@@H]2O[C@H](CO)[C@@H](O)[C@H](O)[C@H]2O[C@H]2C[C@](C)(N)[C@H](O)[C@H](C)O2)Oc2ccc(cc2Cl)[C@H]1O", "organism": "Staphylococcus aureus", "assay": "microbial killing, broth dilution", "system": "NRS107", "quantity": "MBC", "value": "1 µM"}
{"Structure (SMILES)": "Cc1ccc2[nH]c3c(c2c1)CCCC3NCCc1ccc(O)cc1 (centres unmarked)", "organism": "Micrococcus luteus", "assay": "microbial growth, broth dilution", "system": "DSM1790", "quantity": "MIC", "value": "8 µg/mL"}
{"Structure (SMILES)": "CN[C@H](CC(C)C)C(=O)N[C@H]1C(=O)N[C@@H](CC(N)=O)C(=O)N[C@H]2C(=O)N[C@H]3C(=O)N[C@H](C(=O)N[C@H](C(=O)O)c4cc(O)cc(O)c4-c4cc3ccc4O)[C@H](O)c3ccc(c(Cl)c3)Oc3cc2cc(c3O[C@@H]2O[C@H](CO)[C@@H](O)[C@H](O)[C@H]2O[C@H]2C[C@](C)(N)[C@H](O)[C@H](C)O2)Oc2ccc(cc2Cl)[C@H]1O", "organism": "Lactobacillus acidophilus", "assay": "microbial growth, agar dilution", "setting": "48 h", "quantity": "MIC", "value": "2 µg/mL"}
{"Structure (SMILES)": "COC(=O)c1cc(-c2cccc(NC(=O)Nc3cccc(Br)c3)c2)on1", "organism": "Escherichia coli", "assay": "microbial growth, broth dilution", "system": "ATCC25922", "quantity": "MIC", "value": "> 64 µg/mL"}
{"Structure (SMILES)": "c1ccc(CCOC2CCCc3c2[nH]c2ccccc32)cc1 (centres unmarked)", "organism": "Micrococcus luteus", "assay": "microbial growth, broth dilution", "system": "DSM1790", "quantity": "MIC", "value": "128 µg/mL"}
